# According to ChEMBL document CHEMBL4052637, “Discovery and Characterization of R/S-N-3-Cyanophenyl-N'-(6-tert-butoxycarbonylamino-3,4-dihydro-2,2-dimethyl-2H-1-benzopyran-4-yl)urea, a New Histone Deacetylase Class III Inhibitor Exerting Antiproliferative Activity against Cancer Cell Lines” (J Med Chem, 2017):
# The source made the active and inactive calls. No cut-off for these calls is given here.
# Key:
# T98G = test: Antiproliferative activity against human T98G cells after 72 hrs by MTT assay; assay type: functional, cell-based
# Procedure, shortened: (§1)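 MTT assay: cells in RPMI 1640 with 10% heat-inactivated FCS at 37 °C and 5% CO2 were seeded 24 h before treatment. They were exposed 72 h to compound at 0.01–100 μM, with DMSO as solvent.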
# U-373MG ATCC [1] = test: Cell cycle arrest in human U373 cells assessed as accumulation at G1 phase at IC50 after 24 to 48 hrs by propidium iodide staining-based flow cytometry; assay type: functional
# Procedure, shortened: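 Cells were exposed to compound at the IC50 for each line from the 72 h MTT assay, or to a reference HDAC inhibitor at 2 μM. Cell cycle distribution was analyzed after 24 and 48 h. Results are mean ± SD of three independent experiments, with p values against control cells.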
# [2] = Induction of senescence in human U373 cells at 5 uM after 6 days by beta-galactosidase assay relative to control; assay type: functional, U-373MG ATCC
# Procedure, shortened: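 Cells were kept 6 days in medium containing 5 μM compound or DMSO vehicle, then stained for senescence-associated β-galactosidase activity. Blue-stained cells were counted and expressed as a percentage of total cells counted. Two independent experiments.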
# U-373MG ATCC [3] = test: Inhibition of spheroid forming capacity of human U373 cells assessed as decrease in volume of multicellular tumor spheroids at 5 to 10 uM treated for 24 hrs measured after 96 hrs by bright field microscopic method; assay type: functional, cell-based
# Procedure, shortened: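 Spheroids formed from 1 × 10^3 cells in 25 μL. Cells were pretreated 24 h with compound then left untreated 96 h, or untreated spheroids were cultured 96 h with compound. Surface measured from bright-field images; volume in voxels from 3D plots after image segmentation. Mean ± SD of three independent experiments.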
# Hs 683 [4] = test: Antitumor activity against CM-Dil fluorescent dye labeled human Hs683 cells xenografted in zebrafish embryo at 5 to 10 uM preincubated with tumor for 30 hrs followed by tumor implantation in zebra fish yolk sac measured after 72 hrs by fluorescence microscopy; assay type: functional, cell-based
# Procedure, shortened: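 Cells were pretreated in vitro at 5 or 10 μM for 30 or 36 h and labeled with CM-DiI 2 h before injection. Then 100–200 cells were injected into the yolk sac of wild-type zebrafish 48 h post-fertilization, anesthetized in 0.02% tricaine. Embryos were kept 72 h at 28.5 °C in Danieau solution with 0.003% phenylthiourea, and fluorescence was quantified in eight fish per condition.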
# HCT-116 = test: Antiproliferative activity against p53 knock out human HCT116 cells after 72 hrs by MTT assay; assay type: functional, cell-based; procedure, shortened: as §1
# A2780cis = test: Antiproliferative activity against human A2780cis cells after 72 hrs by MTT assay; assay type: functional, cell-based; procedure, shortened: as §1
# KB 3-1 = test: Antiproliferative activity against human KB-3-1 cells after 72 hrs by MTT assay; assay type: functional, cell-based; procedure, shortened: as §1
# KBC1 = test: Antiproliferative activity against human KBC1 cells overexpressing ABCB1 after 72 hrs by MTT assay; assay type: functional, cell-based; procedure, shortened: as §1
# [5] = target: T1, NAD-dependent protein deacetylase sirtuin-1 (Homo sapiens) (UniProt Q96EB6); test: Inhibition of SIRT1 in human U373 cells assessed as increase of histone H4 acetylation at 1 uM after 8 hrs by Western blotting method relative to control; assay type: cell-based
# T1 sequence (whole entry): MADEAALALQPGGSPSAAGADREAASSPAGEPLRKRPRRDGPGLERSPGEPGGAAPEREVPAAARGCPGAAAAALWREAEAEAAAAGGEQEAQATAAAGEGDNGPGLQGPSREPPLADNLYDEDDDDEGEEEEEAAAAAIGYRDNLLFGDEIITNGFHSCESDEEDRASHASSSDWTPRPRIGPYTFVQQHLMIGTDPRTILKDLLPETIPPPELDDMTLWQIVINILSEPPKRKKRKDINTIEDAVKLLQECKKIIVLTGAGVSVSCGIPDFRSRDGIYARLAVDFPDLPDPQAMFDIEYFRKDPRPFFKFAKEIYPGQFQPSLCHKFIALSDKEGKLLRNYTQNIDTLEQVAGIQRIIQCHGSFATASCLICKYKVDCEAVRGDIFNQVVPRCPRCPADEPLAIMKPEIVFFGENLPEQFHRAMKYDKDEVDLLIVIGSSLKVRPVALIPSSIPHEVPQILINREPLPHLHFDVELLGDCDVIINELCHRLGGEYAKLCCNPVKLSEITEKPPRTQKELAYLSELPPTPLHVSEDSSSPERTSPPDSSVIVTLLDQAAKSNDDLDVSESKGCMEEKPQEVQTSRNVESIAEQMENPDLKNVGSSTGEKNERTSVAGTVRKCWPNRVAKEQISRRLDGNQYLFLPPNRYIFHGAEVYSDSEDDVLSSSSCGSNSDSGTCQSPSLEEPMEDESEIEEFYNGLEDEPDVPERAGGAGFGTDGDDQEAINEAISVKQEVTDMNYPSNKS
# [6] = target: T1, NAD-dependent protein deacetylase sirtuin-1 (Homo sapiens); test: Inhibition of SIRT1 in human U373 cells assessed as increase of histone H4 acetylation at 10 uM after 8 hrs by Western blotting method relative to control; assay type: cell-based
# [7] = target: T1, NAD-dependent protein deacetylase sirtuin-1 (Homo sapiens); test: Inhibition of SIRT1 in human Hs683 cells assessed as increase of histone H4 acetylation at 1 uM after 8 hrs by Western blotting method relative to control; assay type: cell-based
# [8] = target: T1, NAD-dependent protein deacetylase sirtuin-1 (Homo sapiens); test: Inhibition of SIRT1 in human Hs683 cells assessed as increase of histone H4 acetylation at 10 uM after 8 hrs by Western blotting method relative to control; assay type: cell-based
# Hs 683 [9] = test: Antiproliferative activity against human Hs683 cells transfected with SIRT1/2 siRNA at IC50 for MTT assay after 72 hrs by time-lapse videomicroscopy; assay type: functional, cell-based
# CCRF-CEM = test: Growth inhibition of human CCRF-CEM cells after 48 hrs by SRB assay; assay type: functional
# HOP-62 = test: Growth inhibition of human HOP62 cells after 48 hrs by SRB assay; assay type: functional; settings: HOP-62, 48 h
# HOP-92 = test: Growth inhibition of human HOP92 cells after 48 hrs by SRB assay; assay type: functional; settings: HOP-92, 48 h
# HCC 2998 = test: Growth inhibition of human HCC2998 cells after 48 hrs by SRB assay; assay type: functional; settings: HCC 2998, 48 h
# HT-29 = test: Growth inhibition of human HT-29 cells after 48 hrs by SRB assay; assay type: functional; settings: HT-29, 48 h
# KM12 = test: Growth inhibition of human KM12 cells after 48 hrs by SRB assay; assay type: functional; settings: KM12, 48 h
# SF-539 = test: Growth inhibition of human SF539 cells after 48 hrs by SRB assay; assay type: functional; settings: SF-539, 48 h
# Malme-3M = test: Growth inhibition of human MALME-3M cells after 48 hrs by SRB assay; assay type: functional
# IGROV-1 = test: Growth inhibition of human IGROV1 cells after 48 hrs by SRB assay; assay type: functional; settings: IGROV-1, 48 h
# OVCAR-4 = test: Growth inhibition of human OVCAR4 cells after 48 hrs by SRB assay; assay type: functional; settings: OVCAR-4, 48 h
# OVCAR-8 = test: Growth inhibition of human OVCAR8 cells after 48 hrs by SRB assay; assay type: functional; settings: OVCAR-8, 48 h
# SK-OV-3 = test: Growth inhibition of human SKOV3 cells after 48 hrs by SRB assay; assay type: functional; settings: SK-OV-3, 48 h
# T47D = test: Growth inhibition of human T47D cells after 48 hrs by SRB assay; assay type: functional
smiles,measurement,setting,value
CC(C)(C)OC(=O)Nc1ccc2c(c1)C(NC(=O)Nc1cccc(C#N)c1)CC(C)(C)O2 (configuration not stated),IC50,T98G,14 µM
same,Activity,U-373MG ATCC [1],Active
same,Activity,[2],18.2%
same,inhibition,U-373MG ATCC [3],Active
same,Activity,Hs 683 [4],Active
same,Activity,HCT-116,Active
same,Activity,A2780cis,Active
same,Activity,KB 3-1,Active
same,Activity,KBC1,Active
same,fold change (FC),[5],1.1
same,fold change (FC),[6],4.1
same,fold change (FC),[7],1.3
same,fold change (FC),[8],12
same,Activity,Hs 683 [9],Active
same,GI50,CCRF-CEM,3.31 µM
same,GI50,HOP-62,5.01 µM
same,GI50,HOP-92,0.776 µM
same,GI50,HCC 2998,5.13 µM
same,GI50,HT-29,6.92 µM
same,GI50,KM12,4.07 µM
same,GI50,SF-539,6.61 µM
same,GI50,Malme-3M,4.07 µM
same,GI50,IGROV-1,6.31 µM
same,GI50,OVCAR-4,1.78 µM
same,GI50,OVCAR-8,3.16 µM
same,GI50,SK-OV-3,9.12 µM
same,GI50,T47D,2.69 µM
